The subject of series [1] is Rattus norvegicus. Kind of series: Ex vivo inhibition of platelet aggregation in Sprague-Dawley rat at 10 mg/kg, po after 2 hrs. The following applies: for inhibition in vivo at 10 mg/kg: Rattus norvegicus, Sprague-Dawley, po, 2 h; for inhibition (INH): 10 mg/kg. It counts as functional. In outline: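 Male Sprague−Dawley rats (250−300 g), 6 per batch, are dosed by stomach tube at 10 mL/kg of a 1 mg/mL solution in 5% glucose water containing 5% Cremophor and 3% glycofurol. At 2 h, aortic blood is drawn into 3.8% citrate (1:9) under pentobarbital. PRP is prepared at 300g for 5 min. ADP aggregation is read as the 6-min absorbance AUC and expressed as % inhibition.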

Series [2] is described as follows: (§1) Metabolic stability in human liver microsomes assessed as compound metabolism after 20 mins incubation in presence of 1 mM NADPH. The class given is ADME. The following applies: liver microsomes, read-out: Drug metabolism. In short, it runs like this:
(§2)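 Hepatic microsomal fractions are incubated with compound for 20 min with 1 mM NADPH. Result is reported as % metabolized, i.e. 100 minus % unchanged compound.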
(Liver microsomes are a subcellular fraction often used to study metabolism.)

Series [3] in a line: Permeability across human Caco2 cells. It counts as ADME, cell-based. The note with it: for Papp: Caco-2, read-out: permeability; for permeability: Caco-2. In outline:
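Permeation is measured across a Caco2 cell monolayer and reported in 10⁻⁷ cm·s⁻¹.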
A general note: Caco-2 cells form a polarised layer with tight junctions and transporters.

Series [4] is described as follows: (§3) Metabolic stability in rat liver microsomes assessed as compound metabolism after 20 mins incubation in presence of 1 mM NADPH. The class given is ADME. The following applies: liver microsomes, read-out: Drug metabolism. In short, it runs like this: as §2
Series [5] is described as follows: Solubility in water at pH 4.9. The class given is physicochemical.
The next series addresses P2Y purinoceptor 12 (Homo sapiens, UniProt Q9H244). Kind of series: Displacement of [33P]2MeS-ADP from P2Y12 receptor (unknown origin) transfected in CHO cells after 30 mins by scintillation counting analysis. The class given is cell-based. In short, it runs like this: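 P2Y12-expressing CHO cells (35 × 10³/sample) in PBS with 1 mM EDTA and 0.2% BSA are exposed to compound for 30 min. [³³P]2-MeS-ADP (0.16 nM) is then added for 15 min at 20 °C, in triplicate. Filtration separates free from bound ligand, followed by scintillation counting. Nonspecific binding uses 1 mM unlabeled ADP. IC50 comes from a four-parameter logistic fit with asymptotes fixed at 0 and 100. n = 2.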

Series [6] concerns Rattus norvegicus. Kind of series: Ex vivo inhibition of platelet aggregation in Sprague-Dawley rat at 10 mg/kg, po after 6 hrs. It counts as functional. The note with it: for inhibition (INH): 10 mg/kg. In short, it runs like this: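 Time-course study in Sprague−Dawley rats after a 10 mg/kg oral dose in glucose/Cremophor/glycofurol vehicle. Aortic citrated blood is sampled at intervals over the hours after dosing. PRP is prepared at 300g for 5 min. ADP-induced aggregation is measured as the 6-min absorbance AUC and reported as % inhibition.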

The subject of series [7] is Liver microsome. Described as §3. The class given is ADME. The following applies: microsomes, 20 min. In short, it runs like this:
as §2

Series [8] relates to Liver microsome. The description is as §1. The note with it: microsomes, 20 min. It counts as ADME. In short, it runs like this:
as §2

Series [9] has as its system Rattus norvegicus. Kind of series: Ex vivo inhibition of platelet aggregation in Sprague-Dawley rat at 3 mg/kg, iv after 30 mins. It counts as functional. The note with it: 0.5 h. In short, it runs like this: (§4)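 Male Sprague−Dawley rats (250−300 g) receive compound iv. At 30 min, under pentobarbital anesthesia, blood is taken from the abdominal aorta into 3.8% citrate (1:9). PRP is prepared at 300g for 5 min. ADP-induced aggregation is measured, using the area under the absorbance curve over 6 min, and expressed as % inhibition.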

For series [10], the system named is Rattus norvegicus. Kind of series: Ex vivo inhibition of platelet aggregation in Sprague-Dawley rat at 10 mg/kg, iv after 30 mins. It counts as functional. The note with it: 0.5 h. In outline: as §4
The test system of series [11] is Rattus norvegicus. The series can be described thus: Ex vivo inhibition of platelet aggregation in Sprague-Dawley rat at 1 mg/kg, iv after 30 mins. The following applies: 0.5 h. It counts as functional. In short, it runs like this:
as §4

Series [12] is described as follows: Solubility in water at final pH. It counts as physicochemical.
The test system of series [13] is Hepatocyte. Kind of series: Intrinsic metabolic clearance in human hepatocytes measured assessed as CYP3A4 contribution per 10^6 cells after 24 hrs. The class given is ADME, cell-based.
The test system of series [14] is Rattus norvegicus. The series can be described thus: Ex vivo inhibition of platelet aggregation in po dosed Sprague-Dawley rat after 2 hrs. The class given is functional. In outline: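 Oral gavage in male Sprague−Dawley rats (250−300 g, 6 per batch), vehicle 5% glucose water with 5% Cremophor and 3% glycofurol. Blood is collected 2 h after dosing from the abdominal aorta into 3.8% citrate under pentobarbital. PRP is prepared at 300g for 5 min. ADP-induced aggregation is quantified as the 6-min absorbance AUC, given as % inhibition.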

Series [15] relates to Hepatocyte. Kind of series: Intrinsic metabolic clearance in human hepatocytes measured per 10^6 cells after 24 hrs. It counts as ADME, cell-based. In short, it runs like this:
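Human hepatocytes incubated with compound for 24 h to measure in vitro metabolism. Clearance reported in mL·h⁻¹·(10⁶ hepatocytes)⁻¹.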

A short description of series [16]: Metabolic stability in mouse liver microsomes assessed as compound metabolism after 20 mins incubation in presence of 1 mM NADPH. It counts as ADME. The note with it: read-out: Drug metabolism. In short, it runs like this:
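Compound incubated with mouse hepatic microsomal fractions for 20 min with 1 mM NADPH. Read-out is % metabolism, meaning 100 minus % unchanged compound.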

As usually defined, the inhibition in vivo is the change of the read-out against control, counted positive when it falls. One may read the solubility as the concentration that dissolves in the medium under given conditions. In general, IC50 refers to the concentration at which inhibition is half-maximal. Lower therefore signals inhibition by little substance. One may read the ED50 as the midpoint of the dose-response relation.

Where only a bound is given, the exact number is not on record here.

Chain of P2Y purinoceptor 12 (Q9H244 whole entry): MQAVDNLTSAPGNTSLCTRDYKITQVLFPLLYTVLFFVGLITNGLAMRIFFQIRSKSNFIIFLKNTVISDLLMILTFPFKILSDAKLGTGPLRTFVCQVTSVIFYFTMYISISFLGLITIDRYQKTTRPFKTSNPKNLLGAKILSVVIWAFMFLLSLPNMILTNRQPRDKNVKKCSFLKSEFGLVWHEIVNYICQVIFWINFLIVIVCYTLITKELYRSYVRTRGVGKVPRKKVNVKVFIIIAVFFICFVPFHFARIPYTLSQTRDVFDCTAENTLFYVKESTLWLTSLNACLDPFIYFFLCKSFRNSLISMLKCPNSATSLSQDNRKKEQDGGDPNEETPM

Consider `CCCC(=O)c1cnn(-c2ccc(NC(=O)c3cn(CC(=O)N4CCN(C)CC4)c4ccc(C)cc34)cc2)c1C.Cl`, for which the inhibition in vivo at 10 mg/kg in the series with Rattus norvegicus [1] was found to be 33%. In addition, the metabolised at 20 min was 39% in series [2] and 41% in series [4]. Besides, the Papp in series [3] is 4 ×10⁻⁶ cm/s. The solubility in series [5] was 760 µg/mL. For the same compound, the IC50 at P2Y purinoceptor 12 was 31 nM.
As to `CCCC(=O)c1cnn(-c2ccc(NC(=O)c3cn(CC(=O)N4CCN5CCN(C)C(=O)C5C4)c4ccc(Cl)cc34)cc2)c1C` (racemic), the “inhibition (INH)” value stood at 80% with Rattus norvegicus [1] and 39% in the series with Rattus norvegicus [6]. Besides, in series [2], the metabolised at 20 min was 50%. Besides, the Papp in series [3] is 3.6 ×10⁻⁶ cm/s. Further, in the series on Liver microsome [7], the Drug metabolism is listed as 40%. This compound showed an IC50 on P2Y purinoceptor 12 of 8 nM.
Regarding `CCCC(=O)c1cnn(-c2ccc(NC(=O)c3cn(CC(=O)N4CCN5CCN(C)C(=O)C5C4)c4ccc(Cl)cc34)cc2)c1C` (single isomer, unassigned; 103), the “inhibition (INH)” value in the series with Rattus norvegicus [1] was determined as 46%. In addition, the figures for the Drug metabolism in the series with Liver microsome [8] and in the series on Liver microsome [7] were 52% and 23%, respectively. This compound had a permeability in series [3] of 32 ×10⁻⁷ cm/s. The IC50 at P2Y purinoceptor 12 was found to be 7 nM.
On to `CCCC(=O)c1cnn(-c2ccc(NC(=O)c3cn(CC(=O)N4CCN(C)CC4)c4ccc(Cl)cc34)cc2)c1C`, for which the inhibition in vivo at 10 mg/kg amounted to 50% in the series with Rattus norvegicus [1]; 51% with Rattus norvegicus [6] (Rattus norvegicus, Sprague-Dawley, po, 6 h); 86% with Rattus norvegicus [10]. For the same compound, in the series with Rattus norvegicus [9], the inhibition in vivo at 3 mg/kg came to 70%. Also, the figures for the metabolised at 20 min in series [2] and in [4] were 36% and 14%, respectively. Also, the Papp in series [3] is 1.6 ×10⁻⁶ cm/s. In the series with Rattus norvegicus [11], this compound returned an inhibition in vivo at 1 mg/kg of 53%. The same compound yielded an IC50 at P2Y purinoceptor 12 of 27 nM.
On to `CCCC(=O)c1cnn(-c2ccc(NC(=O)c3cn(CC(=O)N(C)C)c4cc(C)c(C)cc34)cc2)c1C`, for which the solubility in [12] is less than 10 µg/mL. The metabolised at 20 min in series [2] is 59%; in series [4], 64%. For the same compound, the Papp in series [3] was determined as 18.6 ×10⁻⁶ cm/s. Besides, the IC50 at P2Y purinoceptor 12 is 31 nM.
For the compound `CCCC(=O)c1cnn(C2CCN(NC(=O)c3cn(CC(=O)N4CCN(C)CC4)c4ccc(Cl)cc34)CC2)c1C`, the Activity in the series with Hepatocyte [13] was 35%. Further, the metabolised at 20 min worked out at 59% in series [2], 13% in [4] and 3% in series [16]. For the same compound, the Papp in series [3] amounted to 0.1 ×10⁻⁶ cm/s. Further, in the series with Rattus norvegicus [14], the ED50 is 0.95 mg/kg. In addition, the inhibition entry with Rattus norvegicus [14] is “Dose-dependent effect”. Moreover, the CLH in the series with Hepatocyte [15] came to 0.05 mL/h. On P2Y purinoceptor 12, the half-maximal inhibitory concentration (IC50) is 7 nM.
Take `CCCC(=O)c1cnn(-c2ccc(NC(=O)c3cn(CC(=O)N4CCN5CCN(C)C(=O)C5C4)c4ccc(Cl)cc34)cc2)c1C` (single isomer, unassigned; 104): the “inhibition (INH)” value in the series with Rattus norvegicus [6] was found to be 61%. For the same compound, the Drug metabolism is recorded as 47% in the series on Liver microsome [8] and 7% with Liver microsome [7]. In series [3], this compound displayed a permeability of 28 ×10⁻⁷ cm/s. The compound also had an IC50 on P2Y purinoceptor 12 of 12 nM.
